These results are taken from ChEMBL document CHEMBL1255444, “In vitro antibacterial activities of JNJ-Q2, a new broad-spectrum fluoroquinolone” (Antimicrob Agents Chemother, 2010).

The structures appear in SMILES notation. In brackets after ≈: the same amount, converted by molar mass. A value given as a limit tells only on which side of the number the result lay.

Holding throughout (type): functional
The subject of experiment [1] is Streptococcus pneumoniae. The experiment is described as follows: Antibacterial activity against Streptococcus pneumoniae ATCC 49619 by broth microdilution method. An outline of the steps:
(§1)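 MICs by CLSI M07-A7 broth microdilution in cation-adjusted Mueller-Hinton medium. For S. pneumoniae the medium was supplemented with 5% lysed horse blood. CLSI quality control strains were run alongside as appropriate.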
(Dilution methods test growth across graded concentrations, often in twofold steps.)

The subject of experiment [2] is Serratia marcescens. Description: Antibacterial activity against Serratia marcescens by broth microdilution method. An outline of the steps:
as §1

Experiment [3] relates to Haemophilus influenzae. The experiment is described as follows: Antibacterial activity against Haemophilus influenzae by broth microdilution method. An outline of the steps:
as §1

In experiment [4] the test system is Citrobacter freundii. Description: Antibacterial activity against Citrobacter freundii by broth microdilution method. An outline of the steps:
as §1

Experiment [5] has as its system Moraxella catarrhalis. Description: Antibacterial activity against Moraxella catarrhalis by broth microdilution method. An outline of the steps:
as §1

Experiment [6] has as its system Escherichia coli. Description: Antibacterial activity against ciprofloxacin-resistant Escherichia coli by broth microdilution method. In outline: (§2)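 CLSI M07-A7 broth microdilution MIC. Medium was cation-adjusted Mueller-Hinton broth. For S. pneumoniae it was Mueller-Hinton supplemented with 5% lysed horse blood. CLSI quality-control strains were included as appropriate.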

Experiment [7] deals with Proteus mirabilis. The experiment is described as follows: Antibacterial activity against Proteus mirabilis by broth microdilution method. An outline of the steps:
as §1

Experiment [8] concerns Klebsiella pneumoniae. The experiment is described as follows: Antibacterial activity against Klebsiella pneumoniae by broth microdilution method. An outline of the steps: as §1
Experiment [9] has as its system Providencia stuartii. Description: Antibacterial activity against Providencia stuartii by broth microdilution method. An outline of the steps: as §1
The subject of experiment [10] is Enterobacter cloacae. The experiment is described as follows: Antibacterial activity against Enterobacter cloacae by broth microdilution method.
The test system of experiment [11] is Streptococcus pneumoniae. The experiment is described as follows: Antibacterial activity against ciprofloxacin-resistant Streptococcus pneumoniae by broth microdilution method. In outline:
as §2

Experiment [12] has as its system Staphylococcus epidermidis. Description: Antibacterial activity against methicillin-, ciprofloxacin-resistant Staphylococcus epidermidis by broth microdilution method.
The subject of experiment [13] is Klebsiella aerogenes. Description: Antibacterial activity against Enterobacter aerogenes by broth microdilution method. In outline: as §1
Experiment [14] deals with Pseudomonas aeruginosa. The experiment is described as follows: Antibacterial activity against Pseudomonas aeruginosa ATCC 27853 by broth microdilution method. An outline of the steps:
as §1

Experiment [15] has as its system Staphylococcus epidermidis. Description: Antibacterial activity against methicillin-resistant Staphylococcus epidermidis by broth microdilution method.
Experiment [16] relates to Staphylococcus epidermidis. The experiment is described as follows: Antibacterial activity against methicillin-susceptible Staphylococcus epidermidis by broth microdilution method.
Experiment [17] relates to Enterococcus faecalis. The experiment is described as follows: Antibacterial activity against Enterococcus faecalis ATCC 29212 by broth microdilution method. An outline of the steps:
as §1

Experiment [18] has as its system Staphylococcus aureus. The experiment is described as follows: Antibacterial activity against Staphylococcus aureus […] by broth microdilution method. In outline:
as §2

In experiment [19] the test system is Staphylococcus aureus. Description: Antibacterial activity against methicillin-, ciprofloxacin-resistant Staphylococcus aureus by broth microdilution method. In outline:
as §2

Experiment [20] concerns Staphylococcus aureus. The experiment is described as follows: Antibacterial activity against methicillin-resistant Staphylococcus aureus by broth microdilution method. In outline: as §2
The test system of experiment [21] is Enterococcus faecium. The experiment is described as follows: Antibacterial activity against Enterococcus faecium by broth microdilution method. In outline: as §1
For experiment [22], the system named is Staphylococcus aureus. The experiment is described as follows: Antibacterial activity against methicillin-susceptible Staphylococcus aureus by broth microdilution method.

What is called MIC is the lowest concentration that inhibits growth of the organism. A high value points to a need for much substance. `CO/N=C1\CN(c2nc3c(cc2F)c(=O)c(C(=O)O)cn3C2CC2)CC1CN` (configuration not stated) [GEMIFLOXACIN]: the MIC50 in experiment [1] was 0.03 µg/mL (≈ 0.077 µM); in experiment [2] it was 0.25 µg/mL (≈ 0.642 µM); in [3], at most 0.004 µg/mL; in experiment [4], 1 µg/mL (≈ 2.57 µM); in experiment [5], at most 0.015 µg/mL; in [6] it was 32 µg/mL (≈ 82.2 µM). Besides, in experiment [7], the MIC50 is 0.12 µg/mL (≈ 0.308 µM). Moreover, the MIC90 is 0.5 µg/mL (≈ 1.28 µM) in [1]; 0.5 µg/mL (≈ 1.28 µM) in experiment [2]; 0.008 µg/mL (≈ 0.0205 µM) in [3]; above 4 µg/mL in experiment [4]; at most 0.015 µg/mL in experiment [5]; 64 µg/mL (≈ 164 µM) in experiment [6]. This compound also came in with an MIC90 in experiment [7] of 0.25 µg/mL (≈ 0.642 µM). This compound came in with an MIC in experiment [5] of at most 0.015 µg/mL.

In the case of `C[C@H]1COc2c(N3CCN(C)CC3)c(F)cc3c(=O)c(C(=O)O)cn1c23.C[C@H]1COc2c(N3CCN(C)CC3)c(F)cc3c(=O)c(C(=O)O)cn1c23.O` [LEVOFLOXACIN], the MIC50 came out at 0.06 µg/mL in [8]; 16 µg/mL in [9]; 0.06 µg/mL in [10]; 16 µg/mL in experiment [11]; 16 µg/mL in experiment [6]; 16 µg/mL in experiment [12]. The MIC50 in experiment [13] was found to be 0.06 µg/mL; in experiment [14], 0.5 µg/mL; in experiment [15], 8 µg/mL; in experiment [16], 0.12 µg/mL. Also, the MIC90 came to 0.12 µg/mL in experiment [8]; 64 µg/mL in experiment [9]; 0.12 µg/mL in [10]; 64 µg/mL in [11]; 64 µg/mL in experiment [6]; 16 µg/mL in [12]. Moreover, the MIC90 in experiment [13] stood at 0.06 µg/mL; in [14] it was 2 µg/mL; in [15] it was 16 µg/mL; in [16], 0.25 µg/mL. The MIC in [14] was found to be 0.5 µg/mL; in experiment [16], 0.12 µg/mL.

In the case of `CC1(C)S[C@@H]2[C@H](NC(=O)Cc3ccccc3)C(=O)N2[C@H]1C(=O)O` [PENICILLIN G], in experiment [1], the MIC50 was 0.06 µg/mL (≈ 0.179 µM) and the MIC90 was 2 µg/mL (≈ 5.98 µM).

Take `CN[C@H](CC(C)C)C(=O)N[C@H]1C(=O)N[C@@H](CC(N)=O)C(=O)N[C@H]2C(=O)N[C@H]3C(=O)N[C@H](C(=O)N[C@H](C(=O)O)c4cc(O)cc(O)c4-c4cc3ccc4O)[C@H](O)c3ccc(c(Cl)c3)Oc3cc2cc(c3O[C@@H]2O[C@H](CO)[C@@H](O)[C@H](O)[C@H]2O[C@H]2C[C@](C)(N)[C@H](O)[C@H](C)O2)Oc2ccc(cc2Cl)[C@H]1O` [VANCOMYCIN]: the MIC50 in [17] was 2 µg/mL (≈ 1.38 µM); in experiment [18] it was 1 µg/mL (≈ 0.69 µM); in experiment [19], 1 µg/mL (≈ 0.69 µM); in experiment [20], 1 µg/mL (≈ 0.69 µM); in experiment [12] it was 2 µg/mL (≈ 1.38 µM); in experiment [21], above 16 µg/mL. Further, the results for the MIC50 in experiment [15], in experiment [22] and in [16] were 2 µg/mL (≈ 1.38 µM), 1 µg/mL (≈ 0.69 µM) and 2 µg/mL (≈ 1.38 µM), respectively. The MIC90 in experiment [17] was above 16 µg/mL; in experiment [18], 1 µg/mL (≈ 0.69 µM); in experiment [19] it was 1 µg/mL (≈ 0.69 µM); in experiment [20] it was 1 µg/mL (≈ 0.69 µM); in experiment [12], 2 µg/mL (≈ 1.38 µM); in experiment [21], above 16 µg/mL. Also, the MIC90 in [15], in [22] and in experiment [16] was 2 µg/mL (≈ 1.38 µM) throughout.
